Assay results taken from ChEMBL document CHEMBL1777724, “Discovery, design and synthesis of the first reported potent and selective sphingosine-1-phosphate 4 (S1P4) receptor antagonists” (Bioorg Med Chem Lett, 2011).
Activity calls are given as the source filed them. The rule behind the calls is not given here.

Assays:
[1] = target: T1, Sphingosine 1-phosphate receptor 4 (Homo sapiens, UniProt O95977); assay: Antagonist activity at S1P4 receptor in human U2OS cells expressing EDG6-linked GAL4-VP16 transcription factor via TEV protease site/beta-arrestin/TEV protease fusion protein and beta-lactamase reporter gene assessed as beta-lactamase expression by FRET assay; type: functional, cell-based
T1 sequence (O95977 whole entry): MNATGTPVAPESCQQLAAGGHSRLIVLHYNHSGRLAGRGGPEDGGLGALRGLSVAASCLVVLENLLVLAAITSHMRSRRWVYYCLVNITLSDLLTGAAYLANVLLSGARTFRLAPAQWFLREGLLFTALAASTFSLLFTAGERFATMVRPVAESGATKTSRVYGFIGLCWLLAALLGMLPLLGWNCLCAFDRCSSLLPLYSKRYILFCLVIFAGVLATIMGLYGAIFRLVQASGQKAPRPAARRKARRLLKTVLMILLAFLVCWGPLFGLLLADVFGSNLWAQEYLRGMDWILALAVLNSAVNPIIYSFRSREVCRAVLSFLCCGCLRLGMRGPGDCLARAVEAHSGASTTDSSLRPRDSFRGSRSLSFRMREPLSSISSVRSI
In short: (§1)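 Cells co-express a beta-arrestin/TEV protease fusion protein and a beta-lactamase reporter gene under a UAS response element. Reporter expression was read as FRET of a cleavable, fluorogenic, cell-permeable beta-lactamase substrate. Compounds were tested at concentrations up to 25 μM. IC50 values are the mean of n = 3 determinations.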

[2] = target: T2, Sphingosine 1-phosphate receptor 4 (Homo sapiens) (UniProt O95977); assay: Antagonist activity at S1P4 receptor in human U2OS cells expressing EDG6-linked GAL4-VP16 transcription factor via TEV protease site/beta-arrestin/TEV protease fusion protein and beta-lactamase reporter gene assessed as beta-lactamase expression up to 25 uM by FRET assay; type: functional, cell-based; in short: as §1
T2 sequence (whole entry): T1 sequence (O95977 whole entry)

[3] = target: Sphingosine 1-phosphate receptor 3 (Homo sapiens, UniProt Q99500); assay: Inhibition of S1P3 receptor at 25 uM
In short: (§2)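 Selectivity counter-screen reported as percentage of inhibition at a single 25 μM concentration, given as the mean of n = 3 determinations.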

[4] = target: T3, Sphingosine 1-phosphate receptor 5 (Homo sapiens, UniProt Q9H228); assay: Inhibition of S1P5 receptor at 25 uM; in short: as §2
[5] = target: T4, Sphingosine 1-phosphate receptor 1 (Homo sapiens, UniProt P21453); assay: Inhibition of S1P1 receptor at 25 uM; in short: as §2
[6] = target: T5, Sphingosine 1-phosphate receptor 2 (Homo sapiens, UniProt O95136); assay: Inhibition of S1P2 receptor at 25 uM; in short: as §2
[7] = target: T3, Sphingosine 1-phosphate receptor 5; assay: Inhibition of S1P5 receptor
[8] = target: T4, Sphingosine 1-phosphate receptor 1; assay: Inhibition of S1P1 receptor
[9] = target: T5, Sphingosine 1-phosphate receptor 2; assay: Inhibition of S1P2 receptor

Sphingosine 1-phosphate receptor 3, sequence (Q99500 whole entry): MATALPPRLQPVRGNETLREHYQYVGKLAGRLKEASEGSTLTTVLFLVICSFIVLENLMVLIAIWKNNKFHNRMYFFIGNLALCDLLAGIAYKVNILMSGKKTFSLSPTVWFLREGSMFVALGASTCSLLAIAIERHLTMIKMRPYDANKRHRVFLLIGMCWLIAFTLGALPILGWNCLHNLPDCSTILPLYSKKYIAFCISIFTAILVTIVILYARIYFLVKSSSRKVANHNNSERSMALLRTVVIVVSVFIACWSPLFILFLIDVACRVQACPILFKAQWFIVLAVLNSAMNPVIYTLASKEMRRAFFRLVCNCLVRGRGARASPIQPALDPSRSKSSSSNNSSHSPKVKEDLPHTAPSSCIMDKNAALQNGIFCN
T5 sequence (O95136 whole entry): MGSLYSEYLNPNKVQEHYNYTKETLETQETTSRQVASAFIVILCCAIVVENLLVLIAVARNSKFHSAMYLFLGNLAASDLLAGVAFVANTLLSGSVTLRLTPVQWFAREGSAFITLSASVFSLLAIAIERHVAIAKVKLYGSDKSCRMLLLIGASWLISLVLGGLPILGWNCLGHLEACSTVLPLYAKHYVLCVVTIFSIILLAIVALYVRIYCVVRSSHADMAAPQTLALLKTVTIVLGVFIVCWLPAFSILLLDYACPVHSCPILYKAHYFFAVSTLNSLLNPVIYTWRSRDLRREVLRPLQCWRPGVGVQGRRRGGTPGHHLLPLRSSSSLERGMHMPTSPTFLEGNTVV
T4 sequence (P21453 whole entry): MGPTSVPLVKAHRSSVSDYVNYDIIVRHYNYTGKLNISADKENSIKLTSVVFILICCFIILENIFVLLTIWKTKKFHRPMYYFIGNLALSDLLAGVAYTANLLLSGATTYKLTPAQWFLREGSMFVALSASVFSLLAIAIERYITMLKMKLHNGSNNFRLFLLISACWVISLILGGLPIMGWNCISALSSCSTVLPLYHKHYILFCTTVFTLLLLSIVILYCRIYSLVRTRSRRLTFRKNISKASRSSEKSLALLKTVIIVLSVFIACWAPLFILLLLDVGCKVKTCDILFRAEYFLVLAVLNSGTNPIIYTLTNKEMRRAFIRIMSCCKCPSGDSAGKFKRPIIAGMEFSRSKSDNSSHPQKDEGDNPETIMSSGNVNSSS
T3 sequence (Q9H228 whole entry): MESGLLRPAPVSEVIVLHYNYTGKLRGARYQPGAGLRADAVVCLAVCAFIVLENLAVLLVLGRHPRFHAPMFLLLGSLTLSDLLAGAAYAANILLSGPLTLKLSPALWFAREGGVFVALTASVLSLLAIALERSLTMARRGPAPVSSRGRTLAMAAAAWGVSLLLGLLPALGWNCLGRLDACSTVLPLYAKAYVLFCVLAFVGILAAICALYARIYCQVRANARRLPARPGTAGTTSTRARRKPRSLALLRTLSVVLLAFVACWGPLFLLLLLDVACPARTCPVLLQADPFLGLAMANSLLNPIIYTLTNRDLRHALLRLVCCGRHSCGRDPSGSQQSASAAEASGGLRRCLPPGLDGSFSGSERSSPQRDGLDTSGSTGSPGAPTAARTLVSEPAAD

Cc1cccc(C)c1NC(=O)c1ccc(-c2ccsc2)o1
IC50 [1]: 448 nM

Cc1cccc(CO)c1NC(=O)c1ccc(-c2cc(Cl)ccc2Cl)o1
IC50 [1]: 573 nM

O=C(c1ccc(-c2cc(Cl)ccc2Cl)o1)N1CCc2ccccc21
inhibition [2]: inactive

Cc1cccc(C)c1NC(=O)c1ccc(-c2ccc(Cl)s2)o1
IC50 [1]: 515 nM

Cc1ccsc1-c1ccc(C(=O)Nc2c(C)cc(O)cc2C)o1
inhibition [3]: 10% | inhibition [4]: inactive | inhibition [5]: 75% | inhibition [6]: 80% | IC50 [1]: 46 nM

Cc1cc(CN)cc(C)c1NC(=O)c1ccc(-c2cc(Cl)ccc2Cl)o1
IC50 [7]: 5500 nM | inhibition [3]: 95% | IC50 [8]: 6400 nM | inhibition [4]: 90% | inhibition [6]: 90% | IC50 [1]: 25 nM | IC50 [9]: 3900 nM

Cc1cccc(C)c1NC(=O)c1ccc(-c2cc(C(F)(F)F)ccc2C(F)(F)F)o1
inhibition [2]: inactive

CCc1cccc(CC)c1NC(=O)c1ccc(-c2cc(Cl)ccc2Cl)o1
inhibition [3]: inactive | inhibition [4]: inactive | inhibition [5]: inactive | inhibition [6]: inactive | IC50 [1]: 89 nM

COc1cccc(C)c1NC(=O)c1ccc(-c2cc(Cl)ccc2Cl)o1
IC50 [1]: 163 nM

Cc1cc(C)c(N(C)C(=O)c2ccc(-c3cc(Cl)ccc3Cl)o2)c(C)c1
IC50 [1]: 8100 nM

Cc1cc(-c2ccccc2)cc(C)c1NC(=O)c1ccc(-c2cc(Cl)ccc2Cl)o1
IC50 [1]: 115 nM

CC(C)c1cccc(C(C)C)c1NC(=O)c1ccc(-c2cc(Cl)ccc2Cl)o1
IC50 [1]: 105 nM

Cc1ccc(C)c(-c2ccc(C(=O)Nc3c(C)cccc3C)o2)c1
IC50 [1]: 64 nM

Cc1cc(C)c(NC(=O)c2ccc(-c3cc(Cl)ccc3Cl)o2)c(C)c1
IC50 [1]: 63 nM

Cc1cc(OCCO)cc(C)c1NC(=O)c1ccc(-c2cc(Cl)ccc2Cl)o1
inhibition [3]: 70% | inhibition [4]: 60% | inhibition [5]: 35% | inhibition [6]: 90% | IC50 [1]: 44 nM | IC50 [9]: 2400 nM

COc1ccc(OC)c(-c2ccc(C(=O)N(C)c3c(C)cccc3C)o2)c1
IC50 [1]: 513 nM

Cc1cc(OCC(N)=O)cc(C)c1NC(=O)c1ccc(-c2cc(Cl)ccc2Cl)o1
IC50 [1]: 52 nM

Cc1cccc(C)c1NC(=O)c1ccc(-c2cccs2)o1
IC50 [1]: 118 nM

Cc1cc(CO)cc(C)c1NC(=O)c1ccc(-c2cc(Cl)ccc2Cl)o1
inhibition [3]: 60% | inhibition [4]: 40% | inhibition [5]: 45% | inhibition [6]: 85% | IC50 [1]: 21 nM | IC50 [9]: 3000 nM

CC(=O)NCc1cc(C)c(NC(=O)c2ccc(-c3cc(Cl)ccc3Cl)o2)c(C)c1
IC50 [1]: 94 nM

COc1cccc(OC)c1NC(=O)c1ccc(-c2cc(Cl)ccc2Cl)o1
IC50 [1]: 417 nM

Cc1ccc(S(C)(=O)=O)c(C)c1NC(=O)c1ccc(-c2cc(Cl)ccc2Cl)o1
IC50 [1]: 302 nM

Cc1cccc(C)c1N(C)C(=O)c1ccc(-c2cc(O)ccc2O)o1
inhibition [2]: inactive

Cc1cccc(C)c1NC(=O)c1ccc(-c2cc(F)ccc2F)o1
IC50 [1]: 308 nM

COc1ccc(C)c(NC(=O)c2ccc(-c3cc(Cl)ccc3Cl)o2)c1
IC50 [1]: 931 nM

CCc1cccc(C)c1NC(=O)c1ccc(-c2cc(Cl)ccc2Cl)o1
inhibition [3]: 55% | inhibition [4]: 50% | inhibition [5]: inactive | inhibition [6]: 50% | IC50 [1]: 41 nM

COc1cc(C)c(NC(=O)c2ccc(-c3cc(Cl)ccc3Cl)o2)c(C)c1
inhibition [3]: 30% | inhibition [4]: 40% | inhibition [5]: 20% | inhibition [6]: 70% | IC50 [1]: 80 nM | IC50 [9]: 2800 nM

O=C(Nc1c(F)cccc1F)c1ccc(-c2cc(Cl)ccc2Cl)o1
IC50 [1]: 6400 nM

Cc1cccc(C)c1NC(=O)c1ccc(-c2cccc(Cl)c2)o1
IC50 [1]: 497 nM

Cc1cc(O)cc(C)c1NC(=O)c1ccc(-c2cc(Cl)ccc2Cl)o1
IC50 [7]: 3000 nM | IC50 [8]: 5300 nM | inhibition [6]: 90% | IC50 [1]: 58 nM | IC50 [9]: 2800 nM

CC(=O)OCc1cc(C)c(NC(=O)c2ccc(-c3cc(Cl)ccc3Cl)o2)c(C)c1
IC50 [1]: 34 nM

Cc1cccc(Cl)c1NC(=O)c1ccc(-c2cc(Cl)ccc2Cl)o1
IC50 [1]: 169 nM

Cc1cccc(C)c1NC(=O)c1ccc(-c2ccc(Cl)cc2Cl)o1
IC50 [1]: 2000 nM

Cc1ccc2ccccc2c1NC(=O)c1ccc(-c2cc(Cl)ccc2Cl)o1
IC50 [1]: 253 nM

Cc1cccc(C)c1N(C)C(=O)c1ccc(-c2ccccc2Cl)o1
IC50 [1]: 269 nM

Cc1cccc(C)c1NC(=O)c1ccc(-c2ccccc2)o1
IC50 [1]: 575 nM

Cc1cscc1-c1ccc(C(=O)Nc2c(C)cccc2C)o1
IC50 [1]: 286 nM

Cc1cccc(C)c1N(C)C(=O)c1ccc(-c2ccco2)o1
IC50 [1]: 130 nM

Cc1cccc(C)c1NC(=O)c1ccc(-c2cc(Cl)ccc2Cl)o1
IC50 [7]: 14000 nM | IC50 [1]: 78 nM

Cc1ccsc1-c1ccc(C(=O)Nc2c(C)cc(CO)cc2C)o1
inhibition [3]: inactive | inhibition [4]: inactive | inhibition [5]: 80% | inhibition [6]: 90% | IC50 [1]: 34 nM

Cc1cccc(C)c1NC(=O)c1ccc(-c2c(C)cccc2C)o1
inhibition [2]: inactive

Cc1ccc(C)c(NC(=O)c2ccc(-c3cc(Cl)ccc3Cl)o2)c1
IC50 [1]: 165 nM

Cc1cc(CN(C)C)cc(C)c1NC(=O)c1ccc(-c2cc(Cl)ccc2Cl)o1
IC50 [1]: 348 nM

Cc1ccsc1-c1ccc(C(=O)Nc2c(C)cccc2C)o1
inhibition [3]: 20% | inhibition [4]: 40% | inhibition [5]: 95% | IC50 [1]: 93 nM | IC50 [9]: 2600 nM

COc1ccc(NC(=O)c2ccc(-c3cc(Cl)ccc3Cl)o2)c(C)c1
IC50 [1]: 589 nM
